Data: ChEMBL document CHEMBL1799977, “Discovery of MK-0952, a selective PDE4 inhibitor for the treatment of long-term memory loss and mild cognitive impairment” (Bioorg Med Chem Lett, 2010)
Active and inactive are the calls of the source. No cut-off for these calls is given here.

Assays:
[1] = organism: Rattus norvegicus; experiment: Induction of adverse effect in Lister rat assessed as induction of malaise by conditional taste aversion test; type: organism-based; details: in vivo
Procedure, shortened: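 Singly housed male hooded Lister rats, water-deprived 22.5 h/day. On two conditioning days they had 20 min access to 0.1% saccharin, then received oral compound in 0.5% methocel, vehicle, or LiCl 30 mg/kg ip. Consumption on test day was compared with baseline (n = 6–8; Dunnett's test).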

[2] = system: Brain; experiment: Drug level in brain of Lister rat during conditional taste aversion test; type: ADME, tissue-based; details: in vivo, read-out: Drug uptake
Procedure, shortened: (§1)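 Male hooded Lister rats in the conditioned taste aversion test given oral compound in 0.5% methocel. Plasma and whole brain levels were measured on the tested animals 90 min post-dosing.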

[3] = system: Plasma; experiment: Drug level in plasma of Lister rat during conditional taste aversion test; type: ADME, cell-free; procedure, shortened: as §1
[4] = Inhibition of PDE4 activity in rat whole blood assessed as inhibition of LPS-induced TNF-alpha release; type: tissue-based
[5] = system: Plasma; experiment: Drug level in plasma of Lister rat during water maze delayed matching to position test
[6] = organism: Rattus norvegicus; experiment: Cognitive enhancing effect in Lister rat assessed as change in escape latency pretreated 30 mins before sample phase by water maze delayed matching to position test; type: functional; details: read-out: MED
Procedure, shortened: (§2)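 Rats in a water maze with the platform moved daily, four 60 s trials per day over five days. Oral dosing in 0.5% methocel, 90 or 30 min before the sample trial. Savings score = escape latency difference between trials 1 and 2 over a 4 h delay. n = 10; Newman–Keuls test.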

[7] = system: Brain; experiment: Drug level in brain of Lister rat during water maze delayed matching to position test; details: in vivo, read-out: Drug uptake
[8] = system: Rattus norvegicus; experiment: Cognitive enhancing effect in Lister rat assessed as recognition of novel object at 0.1 mg/kg, po pretreated 90 mins before sample phase by novel object recognition test; type: functional, organism-based; set-up: dose 0.1 mg/kg
Procedure, shortened: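 Novel object recognition in rats. Oral dosing in 0.5% methocel 90 min before the sample trial, which ended at 25 s of exploration or 3 min. Choice trial followed with a familiar and a novel object. d2 score = (novel − familiar)/total exploration. n = 21–24; Newman–Keuls test.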

[9] = Ratio IC50 for PDE4 activity in human whole blood to IC50 for PDE4; type: tissue-based
Procedure, shortened: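 Ratio of two IC50s. The numerator is from human whole blood stimulated with LPS, read as inhibition of TNF-α release. The denominator (PDE4QT) is the mean of the IC50s on the PDE4A, B and D catalytic domains. These were expressed as GST constructs in Sf9 cells by baculovirus. Each IC50 is the average of at least two experiments.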

[10] = target: Phosphodiesterase 4 (Homo sapiens, UniProt P27815+Q08499+Q07343+Q08493); experiment: Inhibition of PDE4 activity in human whole blood assessed as inhibition of LPS-induced TNF-alpha release
[11] = target: T1, Cytochrome P450 2C9 (Homo sapiens, UniProt P11712); experiment: Competitive inhibition of CYP2C9; type: ADME
T1 sequence (P11712 whole entry): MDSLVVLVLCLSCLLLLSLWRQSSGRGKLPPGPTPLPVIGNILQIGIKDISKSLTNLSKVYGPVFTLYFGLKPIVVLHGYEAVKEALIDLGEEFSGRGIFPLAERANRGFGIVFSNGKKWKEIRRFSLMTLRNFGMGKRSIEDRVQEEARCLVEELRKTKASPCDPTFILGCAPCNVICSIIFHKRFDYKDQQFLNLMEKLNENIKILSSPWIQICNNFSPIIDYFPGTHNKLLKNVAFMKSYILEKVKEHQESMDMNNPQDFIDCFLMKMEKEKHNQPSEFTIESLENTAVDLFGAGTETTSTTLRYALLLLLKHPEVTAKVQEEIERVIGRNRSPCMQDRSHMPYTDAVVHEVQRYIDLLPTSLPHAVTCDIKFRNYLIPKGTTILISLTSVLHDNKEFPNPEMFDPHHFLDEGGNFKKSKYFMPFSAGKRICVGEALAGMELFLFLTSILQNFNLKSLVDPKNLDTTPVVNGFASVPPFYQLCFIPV

[12] = target: 3',5'-cyclic-AMP phosphodiesterase 4A (Homo sapiens, UniProt P27815); experiment: Inhibition of PDE4A; details: pooled result: one value given for 3 cell lines, strains, targets or settings
Sequence of 3',5'-cyclic-AMP phosphodiesterase 4A (P27815 whole entry, the tested form may be a part): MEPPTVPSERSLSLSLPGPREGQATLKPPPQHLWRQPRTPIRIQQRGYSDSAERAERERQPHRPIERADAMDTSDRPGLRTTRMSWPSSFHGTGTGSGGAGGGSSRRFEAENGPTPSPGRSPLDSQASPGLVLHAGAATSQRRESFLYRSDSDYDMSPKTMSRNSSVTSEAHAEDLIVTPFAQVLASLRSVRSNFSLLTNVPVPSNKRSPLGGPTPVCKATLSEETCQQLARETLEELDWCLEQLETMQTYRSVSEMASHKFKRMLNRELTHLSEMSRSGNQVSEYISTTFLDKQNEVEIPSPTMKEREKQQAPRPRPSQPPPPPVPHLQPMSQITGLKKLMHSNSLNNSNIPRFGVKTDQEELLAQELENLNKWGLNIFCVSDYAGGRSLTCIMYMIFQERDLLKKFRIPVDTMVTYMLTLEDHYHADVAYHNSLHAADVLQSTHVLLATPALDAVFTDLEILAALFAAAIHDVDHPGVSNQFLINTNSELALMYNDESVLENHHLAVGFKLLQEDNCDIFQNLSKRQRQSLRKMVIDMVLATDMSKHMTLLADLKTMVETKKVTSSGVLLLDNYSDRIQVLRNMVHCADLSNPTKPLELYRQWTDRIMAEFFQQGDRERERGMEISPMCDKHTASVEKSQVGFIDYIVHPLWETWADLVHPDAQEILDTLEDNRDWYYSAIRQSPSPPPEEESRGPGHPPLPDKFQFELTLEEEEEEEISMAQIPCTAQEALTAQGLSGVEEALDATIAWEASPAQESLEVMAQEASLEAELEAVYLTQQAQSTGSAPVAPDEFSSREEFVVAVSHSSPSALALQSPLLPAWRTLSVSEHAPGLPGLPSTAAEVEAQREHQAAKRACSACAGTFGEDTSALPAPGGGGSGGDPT
Procedure, shortened: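 Catalytic domains of PDE4A, B and D expressed as GST constructs in SF9 cells (baculovirus). IC50s are averages of at least two experiments.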

[13] = organism: Rattus norvegicus; experiment: Cognitive enhancing effect in Lister rat assessed as change in escape latency pretreated before sample phase by water maze delayed matching to position test; type: functional; details: read-out: MED; procedure, shortened: as §2
[14] = Metabolic stability in female rat hepatocytes assessed as compound metabolism level; type: ADME, cell-based, Hepatocyte; details: read-out: Activity
[15] = Clearance in rat at 10 mg/kg, po or 3 mg/kg, iv; type: ADME, organism-based; details: in vivo
[16] = target: T2, Cytochrome P450 1A2 (Homo sapiens, UniProt P05177); experiment: Inhibition of human CYP1A2; type: ADME
T2 sequence (P05177 whole entry): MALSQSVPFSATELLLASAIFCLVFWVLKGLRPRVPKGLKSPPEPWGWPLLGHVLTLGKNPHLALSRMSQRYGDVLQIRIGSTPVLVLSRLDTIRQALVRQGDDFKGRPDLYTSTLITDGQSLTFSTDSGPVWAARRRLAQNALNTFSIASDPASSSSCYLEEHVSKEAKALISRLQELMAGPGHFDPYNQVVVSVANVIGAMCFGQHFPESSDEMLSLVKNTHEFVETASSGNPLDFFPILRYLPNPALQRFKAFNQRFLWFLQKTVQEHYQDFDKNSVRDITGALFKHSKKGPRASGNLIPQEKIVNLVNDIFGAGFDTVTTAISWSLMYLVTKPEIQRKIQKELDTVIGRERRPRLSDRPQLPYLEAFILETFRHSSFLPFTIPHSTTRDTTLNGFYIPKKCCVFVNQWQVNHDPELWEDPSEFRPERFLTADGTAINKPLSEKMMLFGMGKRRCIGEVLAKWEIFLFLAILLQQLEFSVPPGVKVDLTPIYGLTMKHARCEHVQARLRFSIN

[17] = organism: Rattus norvegicus; experiment: Cognitive enhancing effect in Lister rat assessed as change in escape latency pretreated 90 mins before sample phase by water maze delayed matching to position test; type: functional; details: read-out: MED; procedure, shortened: as §2
[18] = Metabolic stability in dog hepatocytes assessed as compound metabolism level; type: ADME, cell-based, Canis lupus familiaris, Hepatocyte; details: read-out: Activity
[19] = Clearance in rhesus monkey at 10 mg/kg, po or 1 mg/kg, iv; type: ADME, organism-based, Macaca mulatta; details: in vivo
[20] = Half life in squirrel monkey at 10 mg/kg, po or 1 mg/kg, iv; type: ADME, organism-based; details: saimiri, in vivo
[21] = Inhibition of PDE4 activity in rhesus monkey whole blood assessed as inhibition of LPS-induced TNF-alpha release; type: tissue-based; details: Macaca mulatta
[22] = Oral bioavailability in rhesus monkey at 10 mg/kg; type: ADME, organism-based, Macaca mulatta; details: in vivo
[23] = target: CYP3A (Homo sapiens, UniProt P08684+P20815+P24462+Q9HB55); experiment: Inhibition of human CYP3A; type: ADME
[24] = Metabolic stability in rhesus monkey hepatocytes assessed as compound metabolism level; type: ADME, cell-based, Macaca mulatta, Hepatocyte; details: read-out: Activity
[25] = Clearance in squirrel monkey at 10 mg/kg, po or 1 mg/kg, iv; type: ADME, organism-based; details: saimiri, in vivo
[26] = Half life in rhesus monkey at 10 mg/kg, po or 1 mg/kg, iv; type: ADME, organism-based, Macaca mulatta; details: in vivo
[27] = Metabolic stability in male rat hepatocytes assessed as compound metabolism level; type: ADME, cell-based, Hepatocyte; details: read-out: Activity
[28] = system: Hepatocyte; experiment: Increase in CYP3A4 protein level in human primary hepatocytes at 10 uM by Western blot analysis relative to rifampicin; type: ADME, cell-based
Procedure, shortened: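 Human primary cultured hepatocytes exposed to 10 µM compound; CYP3A4 protein measured by Western blot relative to rifampicin at 10 µM.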

[29] = Half life in dog at 3 mg/kg, po or 1 mg/kg, iv; type: ADME, organism-based, Canis lupus familiaris; details: in vivo
[30] = Oral bioavailability in dog at 3 mg/kg; type: ADME, organism-based, Canis lupus familiaris; details: in vivo
[31] = Clearance in dog at 3 mg/kg, po or 1 mg/kg, iv; type: ADME, organism-based, Canis lupus familiaris; details: in vivo
[32] = Oral bioavailability in squirrel monkey at 10 mg/kg; type: ADME, organism-based; details: saimiri, in vivo
[33] = Metabolic stability in human hepatocytes assessed as compound metabolism level; type: ADME, cell-based, Hepatocyte; details: read-out: Activity
[34] = Drug excretion in bile cannulated male rat assessed as excretion of parent compound in bile at 3 mg/kg, iv using [3H]-labeled compound measured after 8 hrs; type: ADME, organism-based; set-up: dose 3 mg/kg, route intravenous; details: in vivo
Procedure, shortened: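 Permanently bile-cannulated male rats dosed iv with tritiated compound (3 mg/kg, 100 μCi/kg); bile collected 0–8 h and parent expressed as % of total radioactivity.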

[35] = target: T1, Cytochrome P450 2C9; experiment: Inhibition of human CYP2C9; type: ADME
[36] = target: Cytochrome P450 2D6 (Homo sapiens, UniProt P10635); experiment: Inhibition of human CYP2D6; type: ADME
Sequence of Cytochrome P450 2D6 (P10635 whole entry): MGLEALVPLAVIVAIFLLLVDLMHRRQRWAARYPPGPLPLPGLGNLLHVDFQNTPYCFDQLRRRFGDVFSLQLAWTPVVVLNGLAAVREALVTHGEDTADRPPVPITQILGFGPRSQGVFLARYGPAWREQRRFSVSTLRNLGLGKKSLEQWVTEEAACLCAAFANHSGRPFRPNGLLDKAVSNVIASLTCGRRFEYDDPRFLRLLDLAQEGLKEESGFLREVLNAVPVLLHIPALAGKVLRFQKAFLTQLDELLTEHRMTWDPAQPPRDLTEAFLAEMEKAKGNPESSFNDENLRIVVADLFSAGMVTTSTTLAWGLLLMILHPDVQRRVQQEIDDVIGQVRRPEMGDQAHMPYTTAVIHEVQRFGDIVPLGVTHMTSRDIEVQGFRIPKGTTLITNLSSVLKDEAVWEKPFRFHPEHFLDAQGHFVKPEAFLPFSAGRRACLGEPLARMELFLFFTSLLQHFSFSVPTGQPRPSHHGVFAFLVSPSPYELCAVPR

[37] = Oral bioavailability in rat at 10 mg/kg; type: ADME, organism-based; details: in vivo
[38] = organism: Rattus norvegicus; experiment: Ratio MED for cognitive enhancing effect in lister rat during water maze delayed matching to position test to MED for adverse effect in lister rat during conditional taste aversion test; type: functional
Procedure, shortened: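 Therapeutic window as water maze MED over CTA MED. Water maze: rats dosed orally daily in 0.5% methocel before sample trial, 0.01–3.0 mg/kg, n = 10; four 60 s trials/day, 4 h inter-trial delay, savings score. CTA: water-deprived male hooded Lister rats, 20 min 0.1% saccharin on two conditioning days, oral dose immediately after; LiCl 30.0 mg/kg ip control; test-day intake.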

[39] = Half life in rat at 10 mg/kg, po or 3 mg/kg, iv; type: ADME, organism-based; details: in vivo
[40] = Inhibition of PDE4 activity in squirrel monkey whole blood assessed as inhibition of LPS-induced TNF-alpha release; type: tissue-based; details: Saimiri

Cc1noc(/C(=C/c2cccc(-c3cc(C(C)(C)S(C)(=O)=O)cc4cccnc34)c2)c2ccc(S(C)(=O)=O)cc2)n1
MED [1]: 1 mg/kg | concentration [2]: 21 nM | concentration [3]: 113 nM | IC50 [4]: 0.023 µM | concentration [5]: 27 nM | minimal effective dose [6]: 0.3 mg/kg | concentration [7]: 5.1 nM | Activity [8]: Active

O=C(NC1CC1)c1cn(-c2cccc(C#Cc3ccc[n+]([O-])c3)c2)c2ncccc2c1=O [MK-0873]
MED [1]: 1 mg/kg | concentration [2]: 48 nM | Ratio IC50 [9]: 37 | concentration [3]: 828 nM | IC50 [10]: 0.19 µM | IC50 [4]: 0.064 µM | concentration [5]: 258 nM | IC50 [11]: 40 µM | IC50 [12]: 0.0051 µM | concentration [7]: 15 nM | minimal effective dose [13]: 0.3 mg/kg

O=C(NC1CC1)c1cn(-c2cccc(-c3ccc([C@@H]4C[C@H]4C(=O)O)c(F)c3)c2)c2ncccc2c1=O
metabolised [14]: 20% | clearance [15]: 1 mL/min/kg | MED [1]: 10 mg/kg | IC50 [16]: > 100 µM | minimal effective dose [17]: 0.1 mg/kg | metabolised [18]: 30% | concentration [2]: 290 nM | clearance [19]: 1.3 mL/min/kg | half-life [20]: 4.3 h | concentration [3]: 12000 nM | IC50 [10]: 0.55 µM | IC50 [4]: 0.45 µM | IC50 [21]: 0.94 µM | concentration [5]: 390 nM | bioavailability [22]: 77% | IC50 [23]: > 100 µM | metabolised [24]: 10% | clearance [25]: 1.7 mL/min/kg | IC50 [12]: 0.00053 µM | half-life [26]: 6.5 h | metabolised [27]: 5% | Activity [28]: 23% | half-life [29]: 6.6 h | bioavailability [30]: 100% | clearance [31]: 3.7 mL/min/kg | bioavailability [32]: 41% | metabolised [33]: 2% | concentration [7]: 9.2 nM | Activity [34]: > 35% | IC50 [35]: > 100 µM | IC50 [36]: > 100 µM | bioavailability [37]: 38% | Ratio [38]: 100 | half-life [39]: 3.5 h | IC50 [40]: 0.052 µM
